This is one part of a sample in which hits are shown more often than they occur.
HUVEC prolif 384: inhibitors of HUVEC proliferation, primary screen, cell-based, 384-well; CellTiter-Glo luminescence, 72 h; active compounds read low; 86,000 compounds, 1.1% hits; AID 648, 2007; viability, % at 10 µM (by protocol);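 active means viability at or below 30%; inactive means viability above 30%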;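 further: 100% = median luminescence of DMSO-only cell control wells on each plate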
bCat KO growth: primary screen for growth suppressors in beta-catenin knockout HCT116 cells (colon tumor, human); HCT116 beta-catenin knockout viability, CellTiter-Glo, 60 h; active compounds read low; viability, % at 10 µM; 140,000 compounds, 1.5% hits; AID 818, 2007;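 active means viability at or under a set limit, the compound median less 4 SD, cut at about 6% in these data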;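 further: 0% = Hyamine 1622 control at 20 µM and 100% = untreated cell control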
Lung fibro prol: antiproliferative effect on LL 47 fibroblasts – human, LL 47 cells, CellTiter-Glo luminescence, primary screen. 85,000 compounds, 1.1% hits. AID 719, 2007. LL 47 human lung fibroblast viability, ATP luminescence; active compounds read low. viability, % at 10 µM;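 active means viability at or below 50% in the single dose screen; inactive means viability above 50%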;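 further: compound exposure lasted 72 h before the ATP readout; 100% = median luminescence of untreated cell-only wells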
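test system = LL 47 human lung fibroblasts | amount = 1,150 fibroblasts seeded per well | medium = 15% FBS in IMEM | times = overnight cell rest, 72 h compound treatment at 37 °C | measured by = CellTiter-Glo luminescence measuring cellular ATP | read-out = viability percentage against median untreated-cell control | benchmarks = cell-only wells, no compound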
H69AR inhibit: proliferation blockers of H69AR lung cancer cells, primary screen, cell-based, human, 86K library; H69AR lung tumor viability, ATP luminescence, 72 h; active compounds read low; viability, % at 10 µM; 85,000 compounds, 6% hits; AID 598, 2007;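 active means viability at or below 40%; inactive means viability above 40%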;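 further: multidrug resistant small cell line overexpressing MRP-1 efflux transporter; 100% = mean luminescence of untreated control wells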
HCT116 PTEN-null: growth suppression of PTEN-null HCT116, primary screen, cell-based, CellTiter-Glo | viability, % at 10 µM | AID 827, 2007 | HCT116 PTEN-null viability, 60 h; active compounds read low | 140,000 compounds, 1.2% hits;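 active means viability at or below a set limit, 4 SD under the median of all tested compounds, cut at about 3.7% in these data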;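 further: PTEN knockout HCT116 line with beta catenin targeted HCT116 as companion control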
Phagocytosis inh: inhibitors of macrophage phagocytosis, primary screen, imaging, J774A.1 cells, IgG beads; 110,000 compounds, 0.07% hits; AID 1029, 2008; inhibition, % at 5 µM; J774A.1 macrophage IgG-bead phagocytosis;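 active means inhibition above the mean of the plate negative controls plus 5 SD, cut at about 13% in these data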;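 further: phagocytic index as fraction of beads internalized from green versus red external bead signal; plate controls were DMSO negative control for no effect and cytochalasin-D positive control for full effect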
Starred values were filed as active, the others as inactive; nt = no result given; [ ] = dose if it differs, or a comment.

SMILES | HUVEC prolif 384 | bCat KO growth | Lung fibro prol | H69AR inhibit | HCT116 PTEN-null | Phagocytosis inh
O=C(c1ccccc1)c1ccc(CN2C(=O)c3ccccc3C2=O)o1 | 101 | 105 | 107 | 98 | 106 | -4
CC(=O)c1c(C)oc2c1C(=O)c1ccccc1C2=O | nt | 2.6* | nt | nt | 1.9* | -7
CC(C)=CCC/C(C)=C/CCC(C)NCCN1CCNCC1 (centres undefined) | 61 | 1.8* | 14* | 52 | 1.8* | 0
CCc1c(C(C)O)oc2ccc3c(C)cc(=O)oc3c12 (centres undefined) | 97 | 96 | 96 | 90 | 86 | nt
CCC(C)(C(=O)NC1CCCCC1)N(Cc1ccco1)C(=O)c1ccccn1 (centres undefined) | 97 | 90 | 103 | 79 | 84 | 0
CCOc1cc(S(=O)(=O)NCc2ccc(OC)cc2)c(OCC)cc1-n1cnnn1 | 58 | 48 | 56 | 22* | 33 | -2
CCCCCOc1ccc(C(=O)NCC(=O)NCC(=O)OCC)cc1 | 56 | 36 | 83 | 25* | 36 | 0
COc1ccc(C)cc1S(=O)(=O)Nc1ccccc1 | 96 | 103 | 102 | 100 | 110 | -1
CCOc1cc(NC(=O)c2ccco2)c(OCC)cc1NC(=O)COc1ccccc1C | 62 | nt | 57 | 20* | nt | nt
O=C(OC[C@@H]1CCCN2CCCC[C@H]12)c1cc2ccccc2oc1=O | nt | 104 | nt | nt | 102 | -2
Cc1ccc2c(c1)cc(CN(Cc1ccc3c(c1)OCO3)S(=O)(=O)c1ccccc1)c1nnnn12 | 95 | 81 | 56 | 31* | 99 | -1
Cc1ccc(C2NC(=O)c3c(sc4c3CCN(C)C4)N2)o1 (centres undefined) | 98 | 91 | 112 | 61 | 90 | 1
Cc1ccc(NC(=O)C(Nc2cccc(C)c2)c2ccccc2)cc1 (centres undefined) | nt | 75 | nt | nt | 71 | -6
C=CCC1(C#N)C(SC)=NC2=C(C(=O)CC(C)(C)C2)C1c1ccc(Br)cc1 (centres undefined) | nt | 43 | nt | nt | 33 | -2
CCOC(=O)c1ccc(NC(=O)CSc2nnc(Cn3c(=O)sc4ccccc43)n2C)cc1 | 65 | 98 | 95 | 16* | 107 | -1
Cc1ccc(S(=O)(=O)Cc2ccc(C(=O)N3CCN(c4ccc(F)cc4)CC3)o2)cc1 | 64 | 35 | 78 | 20* | 26 | nt
CC(C)Oc1cccc(-c2cc(C(=O)N3CCN(S(C)(=O)=O)CC3)c3ccccc3n2)c1 | 89 | 88 | 97 | 24* | 78 | 0
CC(=O)Oc1ccc(N2C(=O)C3C(C2=O)C2(C)C=CC3(C)O2)cc1 (centres undefined) | 95 | nt | 27* | 2.3* | nt | -1
Nc1ccc(N2CCCCC2)cc1N1CCCCC1 | nt | 3.2* | nt | nt | 2.5* | 1
Cc1ccc2nc(NC(=O)CSc3ncnc4c3oc3ccccc34)sc2c1 | 35 | 50 | 92 | 26* | 62 | 0
COc1ccc(Cl)cc1NC(=O)NC(C)c1ccncc1 (centres undefined) | 87 | 80 | 101 | 52 | 72 | -2
Cc1cc(C)n(-c2nc(N(C)C)nc(N(C)C)n2)n1 | 93 | 100 | 97 | 93 | 103 | nt
Cc1[nH]nc(N=CC2=C(O)CC(c3ccco3)CC2=O)c1-c1ccc(Cl)cc1 (centres undefined) | 87 | 82 | 97 | 22* | 86 | nt
CCOC(=O)N1CCC(n2c(SCC(=O)NCCC3=CCCCC3)nc3ccccc3c2=O)CC1 | 74 | 45 | 88 | 26* | 49 | -2
CCCN1C(=O)C(Cc2nc3ccccc3c(=O)n2C)c2ccccc21 (centres undefined) | 94 | 10 | 103 | 33* | 14 | nt
CC1(C)CC(NC(=O)c2coc(=O)c(Br)c2)CC(C)(C)N1 | 81 | 87 | 34* | 0.7* | 92 | 0
COc1ccc(OC)c(NC(=O)c2cc(-c3cc(Cl)ccc3O)n[nH]2)c1 | 45 | 50 | 50 | 1.2* | 20 | 0
O=C(O)C1C2CCC(O2)C1C(=O)NCc1ccc(Cl)cc1 (centres undefined) | nt | 91 | nt | nt | 91 | 0
COc1cccc(OCc2nc3ncc(Br)cc3[nH]2)c1 | 48 | 11 | 47* | 25* | 18 | 3

Assay outcomes as filed in PubChem.
